ChEMBL document CHEMBL4270530, “Surmounting the resistance against EGFR inhibitors through the development of thieno[2,3-d]pyrimidine-based dual EGFR/HER2 inhibitors” (Eur J Med Chem, 2018)
pIC50: −log10 of the molar value.

Legend:
[1] = tested on: M14; test: Growth inhibition of human M14 cells assessed as cell growth at 10 uM incubated for 48 hrs by sulforhodamine B assay relative to control; format: functional; details: M14, 48 h, read-out: Activity
Procedure, shortened: (§1)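 NCI-60 one-dose screen run by the NCI Developmental Therapeutics Program at a single 10 µM concentration; growth percent read from the one-dose mean graph.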

[2] = tested on: TK-10; test: Growth inhibition of human TK10 cells at 10 uM incubated for 48 hrs by sulforhodamine B assay relative to control; format: functional; details: TK-10, 48 h, read-out: GI
Procedure, shortened: (§2)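 NCI-60 single-dose screen at 10 µM run by the NCI Developmental Therapeutics Program; growth percent read from the one-dose mean graph, with percent inhibition approximated from those growth-percent values.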

[3] = tested on: MDA-MB-468; test: Growth inhibition of human MDA-MB-468 cells at 10 uM incubated for 48 hrs by sulforhodamine B assay relative to control; format: functional; details: MDA-MB-468, 48 h, read-out: GI; procedure, shortened: as §1
[4] = tested on: LOX IMVI; test: Growth inhibition of human LOXIMVI cells assessed as cell growth at 10 uM incubated for 48 hrs by sulforhodamine B assay relative to control; format: functional; details: read-out: Activity; procedure, shortened: as §1
[5] = tested on: NCI-H522; test: Growth inhibition of human NCI-H522 cells assessed as cell growth at 10 uM incubated for 48 hrs by sulforhodamine B assay relative to control; format: functional; details: NCI-H522, 48 h, read-out: Activity; procedure, shortened: as §1
[6] = tested on: Hs-578T; test: Growth inhibition of human Hs 578T cells assessed as cell growth at 10 uM incubated for 48 hrs by sulforhodamine B assay relative to control; format: functional; details: read-out: Activity; procedure, shortened: as §1
[7] = tested on: UACC-257; test: Growth inhibition of human UACC257 cells assessed as cell growth at 10 uM incubated for 48 hrs by sulforhodamine B assay relative to control; format: functional; details: UACC-257, 48 h, read-out: Activity; procedure, shortened: as §2
[8] = tested on: SF-268; test: Growth inhibition of human SF268 cells assessed as cell growth at 10 uM incubated for 48 hrs by sulforhodamine B assay relative to control; format: functional; details: SF-268, 48 h, read-out: Activity; procedure, shortened: as §1
[9] = tested on: NCI-H322M; test: Growth inhibition of human NCI-H322M cells at 10 uM incubated for 48 hrs by sulforhodamine B assay relative to control; format: functional; details: read-out: GI; procedure, shortened: as §1
[10] = tested on: U-251; test: Growth inhibition of human U251 cells assessed as cell growth at 10 uM incubated for 48 hrs by sulforhodamine B assay relative to control; format: functional; details: U-251, 48 h, read-out: Activity; procedure, shortened: as §2
[11] = tested on: MDA-MB-361; test: Cytotoxicity against human MDA-MB-361 cells over expressing HER2 assessed as reduction in cell viability after 72 hrs by sulforhodamine B assay; format: functional, cell-based; details: MDA-MB-361, 72 h
Procedure, shortened: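 Cells seeded and grown 24 h, then exposed to 0.1% DMSO vehicle or 0.3125-20 μM compound for 72 h. Fixed with ice-cold 50% TCA (1 h, 4 °C), stained with 0.4% SRB 30 min at room temperature, dye solubilized in 10 mM tris base pH 10.5, OD read at 560 nm. Survival fraction = OD treated/OD vehicle; IC50 from triplicates of at least two independent experiments, mean ± SD.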

[12] = tested on: A498; test: Growth inhibition of human A498 cells assessed as cell growth at 10 uM incubated for 48 hrs by sulforhodamine B assay relative to control; format: functional; details: A498, 48 h, read-out: Activity; procedure, shortened: as §1
[13] = tested on: CCRF-CEM; test: Growth inhibition of human CCRF-CEM cells assessed as cell growth at 10 uM incubated for 48 hrs by sulforhodamine B assay relative to control; format: functional; details: read-out: Activity; procedure, shortened: as §1
[14] = tested on: OVCAR-4; test: Growth inhibition of human OVCAR4 cells assessed as cell growth at 10 uM incubated for 48 hrs by sulforhodamine B assay relative to control; format: functional; details: OVCAR-4, 48 h, read-out: Activity; procedure, shortened: as §1
[15] = tested on: NCI-H460; test: Growth inhibition of human NCI-H460 cells assessed as cell growth at 10 uM incubated for 48 hrs by sulforhodamine B assay relative to control; format: functional; details: NCI-H460, 48 h, read-out: Activity; procedure, shortened: as §1
[16] = tested on: SK-MEL-2; test: Growth inhibition of human SK-MEL-2 cells assessed as cell growth at 10 uM incubated for 48 hrs by sulforhodamine B assay relative to control; format: functional; details: SK-MEL-2, 48 h, read-out: Activity; procedure, shortened: as §1
[17] = tested on: SF-539; test: Growth inhibition of human SF539 cells assessed as cell growth at 10 uM incubated for 48 hrs by sulforhodamine B assay relative to control; format: functional; details: SF-539, 48 h, read-out: Activity; procedure, shortened: as §1
[18] = tested on: UO-31; test: Growth inhibition of human UO31 cells assessed as cell growth at 10 uM incubated for 48 hrs by sulforhodamine B assay relative to control; format: functional; details: UO-31, 48 h, read-out: Activity; procedure, shortened: as §2
[19] = tested on: RXF 393; test: Growth inhibition of human RXF393 cells assessed as cell growth at 10 uM incubated for 48 hrs by sulforhodamine B assay relative to control; format: functional; details: RXF 393, 48 h, read-out: Activity; procedure, shortened: as §1
[20] = tested on: Malme-3M; test: Growth inhibition of human MALME-3M cells assessed as cell growth at 10 uM incubated for 48 hrs by sulforhodamine B assay relative to control; format: functional; details: read-out: Activity; procedure, shortened: as §1
[21] = tested on: SNB-19; test: Growth inhibition of human SNB19 cells assessed as cell growth at 10 uM incubated for 48 hrs by sulforhodamine B assay relative to control; format: functional; details: SNB-19, 48 h, read-out: Activity; procedure, shortened: as §1
[22] = tested on: SK-MEL-5; test: Growth inhibition of human SK-MEL-5 cells assessed as cell growth at 10 uM incubated for 48 hrs by sulforhodamine B assay relative to control; format: functional; details: SK-MEL-5, 48 h, read-out: Activity; procedure, shortened: as §1
[23] = tested on: 786-0; test: Growth inhibition of human 786-0 cells assessed as cell growth at 10 uM incubated for 48 hrs by sulforhodamine B assay relative to control; format: functional; details: 786-0, 48 h, read-out: Activity; procedure, shortened: as §1
[24] = tested on: HCT-116; test: Growth inhibition of human HCT116 cells assessed as cell growth at 10 uM incubated for 48 hrs by sulforhodamine B assay relative to control; format: functional; details: HCT-116, 48 h, read-out: Activity; procedure, shortened: as §1
[25] = tested on: T47D; test: Growth inhibition of human T47D cells assessed as cell growth at 10 uM incubated for 48 hrs by sulforhodamine B assay relative to control; format: functional; details: read-out: Activity; procedure, shortened: as §2
[26] = tested on: PC-3; test: Growth inhibition of human PC3 cells assessed as cell growth at 10 uM incubated for 48 hrs by sulforhodamine B assay relative to control; format: functional; details: PC-3, 48 h, read-out: Activity; procedure, shortened: as §1
[27] = tested on: SN12C; test: Growth inhibition of human SN12C cells assessed as cell growth at 10 uM incubated for 48 hrs by sulforhodamine B assay relative to control; format: functional; details: read-out: Activity; procedure, shortened: as §1
[28] = tested on: A549; test: Growth inhibition of human A549/ATCC cells assessed as cell growth at 10 uM incubated for 48 hrs by sulforhodamine B assay relative to control; format: functional; details: A549, 48 h, read-out: Activity; procedure, shortened: as §1
[29] = tested on: OVCAR-3; test: Growth inhibition of human OVCAR3 cells assessed as cell growth at 10 uM incubated for 48 hrs by sulforhodamine B assay relative to control; format: functional; details: OVCAR-3, 48 h, read-out: Activity; procedure, shortened: as §1
[30] = tested on: EKVX; test: Growth inhibition of human EKVX cells at 10 uM incubated for 48 hrs by sulforhodamine B assay relative to control; format: functional; details: read-out: GI; procedure, shortened: as §1
[31] = tested on: SW-620; test: Growth inhibition of human SW620 cells assessed as cell growth at 10 uM incubated for 48 hrs by sulforhodamine B assay relative to control; format: functional; details: SW-620, 48 h, read-out: Activity; procedure, shortened: as §2

O=[N+]([O-])c1ccc(-c2cc3c(Nc4ccc(OCc5cccc(F)c5)c(Cl)c4)ncnc3s2)cc1
growth at 10 µM [1]: 77.2% | inhibition of growth at 10 µM [2]: 30% | inhibition of growth at 10 µM [3]: 40% | growth at 10 µM [4]: 75.5% | growth at 10 µM [5]: 68.3% | growth at 10 µM [6]: 94.9% | growth at 10 µM [7]: 93.5% | growth at 10 µM [8]: 80.1% | inhibition of growth at 10 µM [9]: 15% | growth at 10 µM [10]: 55.1% | pIC50 [11]: 5.12 | growth at 10 µM [12]: 84.8% | growth at 10 µM [13]: 68.6% | growth at 10 µM [14]: 89.6% | growth at 10 µM [15]: 42.2% | growth at 10 µM [16]: 86.2% | growth at 10 µM [17]: 99.2% | growth at 10 µM [18]: 59.2% | growth at 10 µM [19]: 81.3% | growth at 10 µM [20]: 94.4% | growth at 10 µM [21]: 68% | growth at 10 µM [22]: 92.8% | growth at 10 µM [23]: 95.4% | growth at 10 µM [24]: 60.2% | growth at 10 µM [25]: 76.6% | growth at 10 µM [26]: 54.1% | growth at 10 µM [27]: 83.4% | growth at 10 µM [28]: 51.4% | growth at 10 µM [29]: 34.5% | inhibition of growth at 10 µM [30]: 20% | growth at 10 µM [31]: 93.5%

Nc1ccc(-c2cc3c(Nc4ccc(OCc5cccc(F)c5)c(Cl)c4)ncnc3s2)cc1
growth at 10 µM [1]: 51.9% | inhibition of growth at 10 µM [2]: 70% | inhibition of growth at 10 µM [3]: 85% | growth at 10 µM [4]: 24.5% | growth at 10 µM [5]: 13.1% | growth at 10 µM [6]: 77% | growth at 10 µM [7]: 18.3% | growth at 10 µM [8]: 52.1% | inhibition of growth at 10 µM [9]: 75% | growth at 10 µM [10]: 57% | pIC50 [11]: 5.24 | growth at 10 µM [12]: 39.3% | growth at 10 µM [13]: 23.9% | growth at 10 µM [14]: 54.8% | growth at 10 µM [15]: 36.5% | growth at 10 µM [16]: 25.4% | growth at 10 µM [17]: 57.4% | growth at 10 µM [18]: 19.6% | growth at 10 µM [19]: 52.5% | growth at 10 µM [20]: 42.1% | growth at 10 µM [21]: 77.3% | growth at 10 µM [22]: 57.7% | growth at 10 µM [23]: 37.2% | growth at 10 µM [24]: 50.7% | growth at 10 µM [25]: 15.4% | growth at 10 µM [26]: 29.6% | growth at 10 µM [27]: 48.4% | growth at 10 µM [28]: 21.2% | growth at 10 µM [29]: 46.6% | inhibition of growth at 10 µM [30]: 80% | growth at 10 µM [31]: 74.1%
